# Source: ChEMBL document CHEMBL1135138, “2-Aminothiazoles: a new class of agonist allosteric enhancers of A(1) adenosine receptors” (Bioorg Med Chem Lett, 2002)
# pEC50: −log10 of the molar value. Calls of active or inactive are those of the source. No cut-off for these calls is given here.
# Legend:
# [1] = target: T1, Adenosine receptor A1 (Homo sapiens, UniProt P30542); test: Effective concentration against Adenosine A1 receptor
# T1 sequence (P30542 whole entry): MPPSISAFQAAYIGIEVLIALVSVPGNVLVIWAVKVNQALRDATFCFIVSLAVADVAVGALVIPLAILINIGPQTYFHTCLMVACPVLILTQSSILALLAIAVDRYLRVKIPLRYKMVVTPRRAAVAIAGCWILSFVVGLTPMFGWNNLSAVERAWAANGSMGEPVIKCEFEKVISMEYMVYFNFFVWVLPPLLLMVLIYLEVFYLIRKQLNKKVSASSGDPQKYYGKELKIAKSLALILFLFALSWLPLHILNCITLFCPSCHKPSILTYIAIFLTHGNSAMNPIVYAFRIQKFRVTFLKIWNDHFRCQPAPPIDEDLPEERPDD
# [2] = target: T2, Adenosine receptor A1 (Homo sapiens) (UniProt P30542); test: AE activity is the ratio of specific binding at the end of dissociation to specific binding at the end of 120 min of equilibration at 5 uM concentration to Adenosine A1 receptor
# T2 sequence (whole entry): T1 sequence (P30542 whole entry)
# In short: (§1)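 Test agent from DMSO stock was added for 5 min. Dissociation was started with 8-CPT plus GTPγS and stopped after 10 min by glass-fibre filtration. Nonspecific binding (8-CPT/GTPγS, no agent) was subtracted. % = specific binding after dissociation ÷ after equilibration. Means of 2–3 experiments ±SEM.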
# [3] = target: T2, Adenosine receptor A1 (Homo sapiens); test: AE activity is the ratio of specific binding at the end of dissociation to specific binding at the end of 120 min of equilibration at 50 uM concentration to Adenosine A1 receptor; not significantly active; in short: as §1
# [4] = target: T3, Adenosine receptor A3 (Homo sapiens) (UniProt P0DMS8); test: Percent allosteric enhancer (AE) activity from ratio of specific binding to Adenosine A3 receptor at end of dissociation to that of 120 min of equilibration
# T3 sequence (whole entry): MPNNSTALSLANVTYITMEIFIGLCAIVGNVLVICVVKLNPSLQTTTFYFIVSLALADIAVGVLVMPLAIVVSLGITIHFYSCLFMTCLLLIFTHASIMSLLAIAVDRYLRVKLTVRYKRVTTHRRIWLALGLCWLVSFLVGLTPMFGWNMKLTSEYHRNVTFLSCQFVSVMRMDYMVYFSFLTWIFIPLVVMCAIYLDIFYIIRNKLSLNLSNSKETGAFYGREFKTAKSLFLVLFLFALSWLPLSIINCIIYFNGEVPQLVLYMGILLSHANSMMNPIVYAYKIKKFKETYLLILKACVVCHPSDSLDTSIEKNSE
# [5] = target: Adenosine receptor A2a (Homo sapiens) (UniProt P29274); test: Percent allosteric enhancer (AE) activity from ratio of specific binding to Adenosine A2A receptor at end of dissociation to that of 120 min of equilibration
# Adenosine receptor A2a (Homo sapiens), sequence (P29274 whole entry): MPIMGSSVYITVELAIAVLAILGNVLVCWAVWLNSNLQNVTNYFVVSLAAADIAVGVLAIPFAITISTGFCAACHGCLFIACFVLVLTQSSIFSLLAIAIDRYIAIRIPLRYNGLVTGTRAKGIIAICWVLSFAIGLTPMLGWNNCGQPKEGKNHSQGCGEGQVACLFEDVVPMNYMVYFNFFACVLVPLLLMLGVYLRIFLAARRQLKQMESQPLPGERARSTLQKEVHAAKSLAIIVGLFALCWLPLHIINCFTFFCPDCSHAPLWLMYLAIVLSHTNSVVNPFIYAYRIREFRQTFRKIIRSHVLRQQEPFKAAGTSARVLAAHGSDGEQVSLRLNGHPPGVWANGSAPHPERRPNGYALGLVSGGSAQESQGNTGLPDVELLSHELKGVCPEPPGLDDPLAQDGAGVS
# [6] = target: T2, Adenosine receptor A1 (Homo sapiens); test: AE activity is the ratio of specific binding at the end of dissociation to specific binding at the end of 120 min of equilibration at 50 uM concentration to Adenosine A1 receptor; in short: as §1
# [7] = target: T2, Adenosine receptor A1 (Homo sapiens); test: AE activity is the ratio of specific binding at the end of dissociation to specific binding at the end of 120 min of equilibration at 5 uM concentration to Adenosine A1 receptor; not significantly active; in short: as §1
smiles,measurement,setting,value
COc1cc2c(c(OC)c1OC)Cc1sc(N)nc1-2,pEC50,[1],4.77
same,AE activity,[2],60%
Nc1nc2c(s1)-c1ccccc1CC2,AE activity,[3],inactive
COc1cc2c(cc1OC)-c1nc(N)sc1C2,AE activity,[4],29%
same,AE activity,[5],36%
same,AE activity,[6],78%
Cc1cccc2c1Cc1sc(N)nc1-2,AE activity,[6],81%
COc1cc2c(c(OC)c1OC)-c1nc(N)sc1C2,AE activity,[6],24%
CC(=O)Oc1cccc2c1Cc1sc(N)nc1-2,AE activity,[4],22%
same,AE activity,[5],19%
same,AE activity,[2],74%
Cc1ccc2c(c1)-c1nc(N)sc1C2,pEC50,[1],5.38
same,AE activity,[6],72%
Nc1nc2c(s1)COc1ccccc1-2,AE activity,[6],62%
Nc1nc2c(s1)Cc1c(OC(=O)C3CCCC3)cccc1-2,pEC50,[1],5.35
same,AE activity,[6],85%
COc1ccc2c(c1)Cc1sc(N)nc1-2,pEC50,[1],4.30
same,AE activity,[6],66%
Nc1nc2c(s1)CCCc1ccccc1-2,AE activity,[3],inactive
Nc1nc2c(s1)CCCC2,AE activity,[6],19%
Nc1nc2c(s1)CCc1cc(OC(=O)c3ccccc3)ccc1-2,AE activity,[2],54%
Nc1nc2c(s1)CCc1cc(OC3C=CC=C3)ccc1-2,AE activity,[7],inactive
COc1ccc2c(c1)CCc1sc(N)nc1-2,AE activity,[4],8%
same,AE activity,[5],18%
same,AE activity,[6],78%
CCCCCCCCOc1ccc2c(c1)CCc1sc(N)nc1-2,AE activity,[2],45%
Nc1nc2c(s1)Cc1ccccc1-2,pEC50,[1],4.42
same,AE activity,[6],91%
Nc1nc2c(s1)-c1ccccc1C2,AE activity,[3],inactive
CC(=O)Oc1ccc2c(c1)CCc1sc(N)nc1-2,AE activity,[4],30%
same,AE activity,[5],24%
same,AE activity,[6],95%
Nc1nc2c(s1)CCCCC2,AE activity,[3],inactive
Nc1nc2c(s1)CCc1ccccc1-2,pEC50,[1],4.77
same,AE activity,[6],80%
CCCCCOc1ccc2c(c1)CCc1sc(N)nc1-2,AE activity,[2],41%
Nc1nc2c(s1)Cc1c(OC(=O)C3CCCCC3)cccc1-2,AE activity,[3],inactive
Nc1nc2c(s1)Cc1cc(Br)ccc1-2,AE activity,[3],inactive
